The record followed here is ChEMBL document CHEMBL1158033, “C-26 and C-30 apocarotenoids from seeds of Ditaxis heterantha with antioxidant activity and protection against DNA oxidative damage” (J Nat Prod, 2006).

Data set [1] can be described thus: Antiradical activity assessed as DPPH radical scavenging activity at 1500 uM by spectrophotometry relative to control. The data set is classed as physicochemical. In a few lines:
(§1)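 Sample (150–1500 μM; MeOH, or Et2O for lycopene, β-carotene, astaxanthin) added to 150 μM DPPH in MeOH and kept in the dark at ~20 °C for 60 min. Absorbance read at 520 nm. Activity = 100 × (1 − Asample/Acontrol), with control lacking sample. Triplicates; Tukey's test and Pearson correlation.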
In general terms: DPPH is a stable violet radical that fades when it is reduced.

A short description of data set [2]: Antiradical activity assessed as DPPH radical scavenging activity at 1050 uM by spectrophotometry relative to control. The format is physicochemical. In a few lines: as §1
Data set [3] in a line: Antigenotoxic activity against H2O2-induced oxidative DNA damage in rat lymphocyte assessed as olive tail moment at 1000 uM by comet assay. The data set is classed as functional. Summed up:
(§2)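 Rat peripheral blood mononuclear cells isolated on Histopaque 1077, 1×10^7 cells/mL in cold PBS pH 7.4, viability >90% by trypan blue. Cells preincubated with sample in DMSO (5%) at 37 °C for 30 min, then H2O2 1 mM final, 37 °C for 10 min. Alkaline comet assay, ethidium bromide stain, image analysis of 50 cells, 400×. Mean ± SE of four values, one-way ANOVA.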

The next data set has as its system Lymphocyte. Put plainly: Antigenotoxic activity against H2O2-induced oxidative DNA damage in rat lymphocyte assessed as cauda tail moment at 1000 uM by comet assay. The data set is classed as functional. Summed up: as §2
A short description of data set [4]: Antigenotoxic activity against H2O2-induced oxidative DNA damage in rat lymphocyte assessed as tail length at 1000 uM by comet assay. The data set is classed as functional. Summed up:
as §2

The nature of data set [5]: Antigenotoxic activity against H2O2-induced oxidative DNA damage in rat lymphocyte assessed as cauda tail moment at 500 uM by comet assay. The format is functional. In a few lines: as §2
Data set [6] is described as follows: Antigenotoxic activity against H2O2-induced oxidative DNA damage in rat lymphocyte assessed as olive tail moment at 500 uM by comet assay. The format is functional. In a few lines: as §2
A short description of data set [7]: Antigenotoxic activity against H2O2-induced oxidative DNA damage in rat lymphocyte assessed as tail length at 500 uM by comet assay. The data set is classed as functional. Summed up:
as §2

A short description of data set [8]: Antiradical activity assessed as DPPH radical scavenging activity at 150 uM by spectrophotometry relative to control. The data set is classed as physicochemical. In a few lines: as §1
A short description of data set [9]: Antiradical activity assessed as DPPH radical scavenging activity at 750 uM by spectrophotometry relative to control. The format is physicochemical. Summed up: as §1

Turning to `CC1=C(/C=C/C(C)=C/C=C/C(C)=C/C=C/C=C(C)/C=C/C=C(C)/C=C/C2=C(C)C(=O)[C@@H](O)CC2(C)C)C(C)(C)C[C@H](O)C1=O` [ASTAXANTHIN], the results for the Activity in [1] and in data set [2] were 52% and “Active”, respectively.
In the case of `CC1=C(/C=C/C(C)=C/C=C/C(C)=C/C=C/C=C(C)/C=C/C=C(C)/C=C/C2=C(C)CCCC2(C)C)C(C)(C)CCC1` [BETA CAROTENE], the Activity in data set [1] is listed as 36%; in data set [2], “Active”.
For the compound `COC(=O)/C(C)=C/C=C/C(C)=C/C=C/C=C(C)/C=C/C=C(C)/C=C/[C@]12O[C@@H](CC1(C)C)C[C@]2(C)O` [DITAXIN], the Activity in [3] came to 8.21 a.u; in the data set on Lymphocyte it was 12.27 a.u; in [1] it was 12%; in [4], 28.15 um; in data set [5], 18.8 a.u; in [6] it was 11.58 a.u. The values for the Activity in data set [7] and in data set [2] were 35.94 um and “Active”, respectively.
Turning to `COC(=O)/C(C)=C/C=C/C=C(C)/C=C/C=C(C)/C=C/[C@@H]1C(C)=CC(=O)CC1(C)C` [HETERANTHIN], the Activity in [3] stood at 4.4 a.u; in the data set on Lymphocyte, 6.24 a.u; in data set [1] it was 21%; in [4], 20.93 um; in data set [5], 17.02 a.u; in data set [6], 10.8 a.u. The Activity is given as 34.13 um in [7], “Active” in [8], “Active” in [9] and “Active” in data set [2].
With `CC(C)=CCC/C(C)=C/C=C/C(C)=C/C=C/C(C)=C/C=C/C=C(C)/C=C/C=C(C)/C=C/C=C(\C)CCC=C(C)C` [LYCOPENE], the Activity in data set [1] is recorded as 36%; in data set [2] it was “Active”.
